The values below come from ChEMBL document CHEMBL4513216, “Probing the Open Global Health Chemical Diversity Library for Multistage-Active Starting Points for Next-Generation Antimalarials” (ACS Infect Dis, 2020).

This series is described as follows: Toxicity liver stage against HepG2, at 10uM. The format is cell-based. Also on record: test concentration 10 uM, cell line HepG2-A16-CD81EGFP. The note with it: human, HepG2-A16-CD81EGFP cells; read-out: INHIBITION
Put shortly: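 Uninfected HepG2-A16-CD81EGFP cells, 3 × 10^3 per well, 1536-well, plated on prespotted compound at 10 μM final, parasite-free screening media added to match infected plates; puromycin 10 μM positive, DMSO 0.5% negative; run in parallel with 48 h PbLuc assay at 37 °C, 5% CO2; viability by CellTiter-Glo luminescence, normalized to controls.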
Turning to `O=S1(=O)c2cccnc2OC(COc2ccccc2)CN1CC1CC1` (stereo not given), the cytotoxicity at 10 µM was -3.24%. With `Cc1ccc(-c2ccnc(NCC(O)c3ccc(O)cc3)n2)c(C)n1` (stereo not given) the figure was 0.781%. With `FC(F)(F)Cn1ccnc1CN1CCOC(Cn2cccn2)C1` (stereo not given) the figure was 0.0962%.

With `CC(C)OCCCN(CC(=O)N1CCNCC1)C(=O)c1ccc(F)cc1`, the cytotoxicity at 10 µM amounted to 8.85%. The result for `Cc1nc(C2CCCN2C(=O)CCn2cncn2)no1` (stereo not given) reads -17.8%. Consider `O=C(NCCCO)c1nnsc1-c1ccccc1`, for which the cytotoxicity at 10 µM amounted to 7.47%.

On to `Cn1nc(C(=O)NC2(c3ccc(Cl)cc3)CCCC2)ccc1=O`, for which the cytotoxicity at 10 µM is -4.47%.

As to `CNC(=O)COc1ccc(CNc2cncc(-n3cccn3)n2)cc1`, the cytotoxicity at 10 µM is -0.906%. Take `Fc1ccc(NCc2ncc[nH]2)cc1Br`: the cytotoxicity at 10 µM was 3.76%.

As to `O=C(Nc1nc2c(s1)CCC2)NC1CCCC1`, the cytotoxicity at 10 µM was -8.6%. The result for `COc1ccc(C(C)NCc2scnc2C)cc1Cn1cccn1` (stereo not given) reads -3.53%; that for `CCOc1ccc(Cl)c(C(=O)N2CCN(c3cnccn3)CC2)n1`, -4.89%.

Consider `Cc1cc(N(C)C)nc(C2COCCN2Cc2nccn2C)n1` (stereo not given), for which the cytotoxicity at 10 µM was -3.43%. With `COc1ccc(C(=O)N2CCN3C(=O)CNC(=O)[C@@H]3C2)cc1`, the cytotoxicity at 10 µM was -7.1%.

In the case of `O=C(Cc1ccc2c(c1)OCO2)N1CCN(c2ccncc2)CC1`, the cytotoxicity at 10 µM is -22.9%. The result for `CC(C)Cc1cc(C(=O)O)nc2[nH]c(=O)[nH]c(=O)c12` reads -0.508%. With `Cc1nc(CN2CCCN(C(=O)C3(C#N)CCCCC3)CC2)cs1` the figure was -9.98%. For the compound `O=C(c1ccc(S(=O)(=O)NCc2ccon2)cc1)N1CCCCCC1`, the cytotoxicity at 10 µM amounted to 0.424%. With `COCCNC(=O)Cn1c(-c2cccc(Cl)c2)nc(C)c(CCO)c1=O` the figure was -0.86%; with `Cc1ccc(CN(C)Cc2cc(C3CC3)[nH]n2)c(O)n1`, 4.11%; with `COCC(=O)N1CCCC1c1ccc(C(=O)NCCN2CCCCC2)s1` (stereo not given), 4.26%. For `COc1ccccc1CC(=O)NS(=O)(=O)c1ccc(C#N)cc1`, the cytotoxicity at 10 µM was -10.4%. Take `CN1CC[C@H]2OCC[C@@]2(C(=O)NCCc2ccccn2)C1`: the cytotoxicity at 10 µM was 1.82%. As to `Cc1ccc(CN2C[C@@H]3CC[C@H]2CN(Cc2[nH]cnc2C)C3)o1`, the cytotoxicity at 10 µM was -6.81%. With `COCCN(C)C[C@@H]1CN(C(=O)c2c(C)cccc2OC)C[C@@H]1CO` the figure was -4.26%; with `COc1cccc(-c2nc(CNC(C)Cn3cccn3)cs2)c1` (stereo not given), -6.31%. The result for `CCN(CC)C(=O)N1CCOCC1c1c(C)nn(C)c1C` (stereo not given) reads 11.3%.

As for `CN([C@@H]1CCC[C@@H](n2ccnc2)[C@@H]1O)S(=O)(=O)c1cn(C)cn1`, the cytotoxicity at 10 µM was 0.57%. As to `O=C(NCc1nnc2n1CCC2)c1cn(-c2ccccc2Br)nn1`, the cytotoxicity at 10 µM came out at 3.37%. With `COc1ccc(CN(C)Cn2cc(C)n(-c3cc(C)on3)c2=O)cc1` the figure was 3.36%; with `COCCCN(C)S(=O)(=O)c1ccc(C(F)(F)F)cc1C#N`, -4.55%; with `Cc1ccc(Cl)c(CN2CCN(C)C(C(=O)O)C2)c1F` (stereo not given), -0.0679%. Consider `O=c1n(CCNCc2ccc(-c3ccccc3)cc2)nc2ccccn12`, for which the cytotoxicity at 10 µM was found to be 0.932%. The result for `O=C(c1c[nH]cn1)N1CCC(F)(F)C2(CCN(c3ccccn3)C2)C1` (stereo not given) reads 11%; that for `CC(Sc1nncn1C)C(=O)NCCCOc1ccc(F)cc1` (stereo not given), -49.2%. Take `CC(C)NC(=O)N1CCC[C@H]1C(=O)NCCCc1cnn(C)c1`: the cytotoxicity at 10 µM came to 0.00333%.

For `COCCNC(=O)c1nn(-c2cccc(C(C)C)c2)cc1O`, the cytotoxicity at 10 µM is -2.35%. The result for `CC1CN(C2CCN(Cc3nccn3CC(F)(F)F)CC2)CCO1` (stereo not given) reads -1.32%; that for `CC1c2ncc(Cn3cccn3)n2CCN1S(=O)(=O)C1CC1` (stereo not given), -108%; that for `Cc1ccc(=O)n(CC2(O)CCN(Cc3cccs3)CC2)n1`, -5.72%. The result for `Cc1c[nH]c(CN2CCCCC2CCc2cccc(O)c2)c(C)c1=O` (stereo not given) reads -14.6%; that for `CC(C)c1cnc(N2C[C@H](CO)C[C@H](CN3CCOCC3)C2)nc1`, -7.45%.

In the case of `OC1(CNc2ccc(-c3nc(C4CC4)no3)cn2)CCCCC1`, the cytotoxicity at 10 µM stood at 7.72%. On to `Cc1cccc(CN2CCN(c3ncnc4[nH]ccc34)CC2CCO)n1` (stereo not given), for which the cytotoxicity at 10 µM came out at 10.8%.

Consider `c1ccc(O[C@H]2COCCN(Cc3c[nH]c4ccccc34)C2)cc1`, for which the cytotoxicity at 10 µM was -0.347%. With `COc1ccc(C[C@H]2CN(c3nnc(C)s3)CC[C@H]2OC)cc1` the figure was 8.04%; with `Cc1nn(C)c(N2CCOCC2)c1CNCc1cscn1`, -8.07%; with `c1ccc2c(c1)CC(N1CCCC(NCc3cccc4nonc34)C1)C2` (stereo not given), -1.98%. Turning to `CN(C)c1ccnc(C2CCCN2)n1` (stereo not given), the cytotoxicity at 10 µM came out at 1.76%. On to `O=C(NC1CCCC1)N1CCCCC1c1nc(C2CC2)no1` (stereo not given), for which the cytotoxicity at 10 µM is -9.52%.

For the compound `CN(CC(=O)N(C)C1CCN(CC2CCOC2)CC1)c1ccccc1` (stereo not given), the cytotoxicity at 10 µM is -9.45%. With `CCC(C)[C@H](N)c1nnc(SCC(=O)Nc2cc(C)ccc2C)o1` (stereo not given in full), the cytotoxicity at 10 µM is -12.7%. As to `CN1CCN(Cc2cnc3n2CCN(Cc2cccnc2)CC3)CC1`, the cytotoxicity at 10 µM is 6.26%.

For `Clc1cccc2c3c([nH]c12)CCN(Cc1cc2n(n1)CCNC2)C3`, the cytotoxicity at 10 µM is -0.735%. Regarding `CS(=O)(=O)Nc1cccc(CNC(=O)CCc2ccsc2)c1`, the cytotoxicity at 10 µM turned out to be 2.24%. The result for `Cc1c(C)n(Cc2ccncc2)c2nc3c(c(N)c12)CCCCCC3` reads 9.18%; that for `Cn1cc(C2(C)CN(Cc3ccc(N4CCCC4)nc3)CCO2)cn1` (stereo not given), 8.32%.

For `CC(C)N1CCC2(CC1)CC(CC(N)=O)c1ccc(F)cc12` (stereo not given), the cytotoxicity at 10 µM was 12.8%.

In the case of `Cc1nc2c(c(NC3CCN(Cc4cccnc4)CC3)n1)CCNCC2`, the cytotoxicity at 10 µM was -1.14%.

In the case of `Oc1cccc(CN2C[C@@H]3CC[C@H]2CN(Cc2ccncc2)C3)c1`, the cytotoxicity at 10 µM is -131%.

In the case of `Cc1nc(-c2nc(C(=O)N(C)C)c3ccccn23)cn1C(C)C`, the cytotoxicity at 10 µM is -121%. Regarding `CCc1csc(C2CCCN(C(=O)CCn3cc(C)cn3)C2)n1` (stereo not given), the cytotoxicity at 10 µM worked out at 1.82%. Turning to `O=C(c1ccc(O)cn1)N1CCOC(c2ccc(Cl)c(Cl)c2)C1` (stereo not given), the cytotoxicity at 10 µM is -4.57%.

Regarding `CCC(C)(COc1ncccc1Cl)NCC(=O)NCC(C)C` (stereo not given), the cytotoxicity at 10 µM is -2.86%. The result for `Cc1nnc(N2CCC(CNC(=O)OC(C)(C)C)CC2)c(C#N)c1C` reads 2.6%. For the compound `COCC1c2nnn(CC3CC3)c2CCN1C(=O)C1CCOCC1` (stereo not given), the cytotoxicity at 10 µM is -136%.

In the case of `CCn1ccnc1C1CCCN(C(=O)c2sc(C)nc2C)C1` (stereo not given), the cytotoxicity at 10 µM is 1.24%. With `CC(=O)N1CCCn2nc(CNC(=O)N3CCCCC3)cc2C1` the figure was -3.91%; with `N#Cc1cc(NS(=O)(=O)c2cc(C(=O)O)cc(Cl)c2Cl)ccc1F`, -1.37%. For the compound `CCOC[C@@H]1CC[C@H]2[C@H](CCN2Cc2c(C)noc2C)O1`, the cytotoxicity at 10 µM was determined as 10.5%. As to `O=C1Nc2ccccc2CNC12CCN(CC1CCCC1)CC2`, the cytotoxicity at 10 µM came out at 6.39%. Take `NC(=O)CCCNC(=O)COc1ccccc1C(F)(F)F`: the cytotoxicity at 10 µM amounted to 2.49%. The result for `CCn1cc(CN(C)C(=O)c2cccc(CCC(C)(C)O)c2)cn1` reads -0.0444%; that for `COc1cc(C(=O)NCCc2ccc(OC)c(OC)c2)on1`, 1.84%; that for `CCn1cc2c(n1)C(COCC1CC1)CN(C(=O)c1ccsc1)C2` (stereo not given), 18.6%. The result for `O=C1CCCN1CC1CN(C(=O)C2CCOCC2)Cc2nccn2C1` (stereo not given) reads 3.33%. With `CCN1CCCCC1C(=O)N1CCc2onc(-c3ccc(Cl)cc3)c2C1` (stereo not given) the figure was -60.1%; with `COCC(=O)NCC(Cc1cccc(F)c1)n1cccc1` (stereo not given), 2.55%. In the case of `CN(C)C(CNS(=O)(=O)c1cc(F)ccc1F)c1cccn1C` (stereo not given), the cytotoxicity at 10 µM was 1.33%.

As to `CCC12CN3CC(C)(CN(C1)C3c1[nH]c(=O)[nH]c(=O)c1C)C2=O` (stereo not given), the cytotoxicity at 10 µM was determined as 6.35%.

Turning to `CS(=O)(=O)N1CCC(Nc2ccnc3ccc(Cl)cc23)CC1`, the cytotoxicity at 10 µM stood at 54.3%.

Consider `O=C(C[C@@H]1COC[C@H]2CN(Cc3ccncc3)C[C@@H]12)N1CCCC1`, for which the cytotoxicity at 10 µM was -2.3%. For the compound `Cc1ccccc1S(=O)(=O)N(C)[C@@H]1CC[C@@H](n2ccnc2C)[C@@H]1O`, the cytotoxicity at 10 µM was -1.07%. On to `CN(CCC#N)C(=O)Cn1cnc2c(Br)cccc2c1=O`, for which the cytotoxicity at 10 µM was -1.6%. With `O=C1[C@H]2CN(Cc3ccc(F)cc3)C[C@H]2CN1CCN1CCCC1`, the cytotoxicity at 10 µM was -13.2%.

In the case of `Cc1ccccc1C1CCCN1Cc1ccc(S(=O)(=O)N(C)C)o1` (stereo not given), the cytotoxicity at 10 µM was -3.42%. With `COc1ccc(C2CN(c3ncccn3)CCN2C(C)=O)cc1` (stereo not given) the figure was 5.27%. With `CNc1nc(C(=O)N2CCCC(c3nccn3CC3CCC3)C2)cs1` (stereo not given) the figure was -16.7%; with `CC(c1ccco1)N(C(=O)Cn1nc2n(c1=O)CCCCC2)C1CC1` (stereo not given), -6.17%; with `c1cc(NC2CC3(CCN(Cc4cscn4)C3)C2)ncn1` (stereo not given), -2.28%. With `COc1cccc2c1CCN(C(=O)NCCc1nccn1C)C2` the figure was 2.38%; with `COc1ccc(Cl)cc1S(=O)(=O)N(C)CC(N)=O`, 7.82%; with `Cc1csc(CN2CCC(C(=O)O)(n3ccc(-c4ccco4)n3)CC2)n1`, -127%. On to `COCc1cn(CC2CCN(Cc3nc(C)c[nH]3)CC2)nn1`, for which the cytotoxicity at 10 µM stood at 0.622%.

Consider `CCC(=O)Nc1cccc(OCC(=O)N(C)Cc2nccn2CC)c1`, for which the cytotoxicity at 10 µM stood at 3.96%.
